ChEMBL document CHEMBL1122457, “Derivatives of beta-adrenergic antagonists. N-Nitrosopropranolol and N-hydroxypropranolol and its aldonitrone” (J Med Chem, 1983)

What was measured:
Rattus norvegicus [1] = organism: Rattus norvegicus; assay: Toxicity (Ames Salmonella Test) in the presence of rat liver S-9 fraction in TA-100 strain (4*10e6 dilution); assay type: organism-based
Procedure, shortened: (§1)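 TA-100 bacteria are exposed to varying compound concentrations for 30 min at 37 °C. They are then diluted to about 10³ bacteria/mL and plated on histidine-enriched (4.5 mM) agar. Surviving colonies are counted.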

Rattus norvegicus [2] = organism: Rattus norvegicus; assay: Mutagenic activity (Ames Salmonella Test) in the presence of rat liver S-9 fraction in TA-100 strain at a conc. of 1000 ug; assay type: functional
Procedure, shortened: (§2)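 Liver 9000g supernatant (1.0 mg protein, PBS-diluted, filtered) plus NADPH (1 mg/plate) went into histidine/biotin-supplemented top agar with overnight TA-98 or TA-100 culture. Compound in Me2SO was added last, with Me2SO as control. His+ revertants were counted after 40 h at 37 °C in the dark, averaging ≥2 plates.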

Rattus norvegicus [3] = organism: Rattus norvegicus; assay: Mutagenic activity (Ames Salmonella Test) in the presence of rat liver S-9 fraction in TA-98 strain; assay type: functional; procedure, shortened: as §2
Rattus norvegicus [4] = organism: Rattus norvegicus; assay: Mutagenic activity (Ames Salmonella Test) in the presence of rat liver S-9 fraction in TA-100 strain; assay type: functional; procedure, shortened: as §2
Rattus norvegicus [5] = organism: Rattus norvegicus; assay: Mutagenic activity (Ames Salmonella Test) in the presence of rat liver S-9 fraction in TA-98 strain at a conc. of 1000 ug; assay type: functional
Procedure, shortened: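 Plate-incorporation reversion assay in TA-98 from an overnight nutrient-broth culture (2–3 × 10⁹ bacteria/mL). The compound is in Me₂SO, added last to top agar at 45 °C. NADPH 1 mg/plate. His⁺ revertants are counted after 40 h at 37 °C in the dark.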

Rattus norvegicus [6] = organism: Rattus norvegicus; assay: Toxicity (Ames Salmonella Test) in the presence of rat liver S-9 fraction in TA-100 strain (4*10e7 dilution); assay type: organism-based; procedure, shortened: as §1
Rattus norvegicus [7] = organism: Rattus norvegicus; assay: Mutagenic activity (Ames Salmonella Test) in the presence of rat liver S-9 fraction in TA-98 strain at a conc. of 500 ug; assay type: functional
Procedure, shortened: as §2, with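 “Male Sprague-Dawley rats received Arochlor 1254 (500 mg/kg in corn oil) and were killed 48 h later. Liver” for “Liver”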

Rattus norvegicus [8] = organism: Rattus norvegicus; assay: Mutagenic activity (Ames Salmonella Test) in the presence of rat liver S-9 fraction in TA-100 strain at a conc. of 500 ug; assay type: functional
Procedure, shortened: as §2, with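 “Male Sprague-Dawley rats received Arochlor 1254 (500 mg/kg in corn oil) and were killed 48 h later. Liver” for “Liver”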

Rattus norvegicus [9] = organism: Rattus norvegicus; assay: Toxicity (Ames Salmonella Test) in the presence of rat liver S-9 fraction in TA-100 strain at a conc. of 500 ug (4*10e6 dilution); assay type: organism-based; procedure, shortened: as §1
Rattus norvegicus [10] = organism: Rattus norvegicus; assay: Toxicity (Ames Salmonella Test) in the presence of rat liver S-9 fraction in TA-100 strain at a conc. of 1000 ug (4*10e6 dilution); assay type: organism-based; procedure, shortened: as §1
Rattus norvegicus [11] = organism: Rattus norvegicus; assay: Toxicity (Ames Salmonella Test) in the presence of rat liver S-9 fraction in TA-100 strain at a conc. of 500 ug (4*10e7 dilution); assay type: organism-based; procedure, shortened: as §1
Rattus norvegicus [12] = organism: Rattus norvegicus; assay: Mutagenic activity (Ames Salmonella Test) in the presence of rat liver S-9 fraction in TA-98 strain at aconc. of 1000 ug; assay type: functional
Procedure, shortened: as §2, with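 “Male Sprague-Dawley rats received Arochlor 1254 (500 mg/kg in corn oil) and were killed 48 h later. Liver” for “Liver”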

SMILES: CC(C)N(CC(O)COc1cccc2ccccc12)N=O (stereo unspecified)
- Toxicity (Rattus norvegicus [1]): 255
- Mutagenicity (Rattus norvegicus [2]): 131
- Mutagenicity (Rattus norvegicus [3]): 14
- Mutagenicity (Rattus norvegicus [4]): 137
- Mutagenicity (Rattus norvegicus [5]): 13
- Toxicity (Rattus norvegicus [6]): 25

SMILES: Br.CC(C)N(O)CC(O)COc1cccc2ccccc12 (stereo unspecified)
- Mutagenicity (Rattus norvegicus [7]): 12
- Mutagenicity (Rattus norvegicus [2]): 134
- Mutagenicity (Rattus norvegicus [8]): 117
- Mutagenicity (Rattus norvegicus [5]): 8
- Toxicity (Rattus norvegicus [9]): 265
- Toxicity (Rattus norvegicus [10]): 183
- Toxicity (Rattus norvegicus [11]): 28

SMILES: CC(C)N(O)CC(O)COc1cccc2ccccc12.O=C(O)C(=O)O (stereo unspecified)
- Toxicity (Rattus norvegicus [1]): 165
- Mutagenicity (Rattus norvegicus [2]): 61
- Mutagenicity (Rattus norvegicus [3]): 18
- Mutagenicity (Rattus norvegicus [12]): 20
- Mutagenicity (Rattus norvegicus [4]): 143
- Toxicity (Rattus norvegicus [10]): 60
- Toxicity (Rattus norvegicus [6]): 18

SMILES: CC(C)NO [ISOPROPYLHYDROXYLAMINE]
- Toxicity (Rattus norvegicus [1]): 230
- Mutagenicity (Rattus norvegicus [3]): 18
- Mutagenicity (Rattus norvegicus [4]): 150

SMILES: CC(C)/[N+]([O-])=C/C(O)COc1cccc2ccccc12 (stereo unspecified)
- Toxicity (Rattus norvegicus [1]): 232
- Mutagenicity (Rattus norvegicus [3]): 18
- Mutagenicity (Rattus norvegicus [4]): 162
